According to article PMC8805511 (Bioorganic & medicinal chemistry letters, 2021):
Like-named read-outs stand apart in the source and are kept apart here. Blank lines part the entries; values can stand above or below the compound they belong to.

Legend:
[1] = test system: tau; details: cited from earlier work
[2] = test system: HeLaC3 cells; assay: total tau; type: cell-based; details: 24 h, Western blot
[3] = T1/2 in mouse liver microsome assays; type: in vitro ADME; details: liver microsomes
Outline: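 Test compound incubated with mouse liver microsomes at 37 °C. The amount of unmodified compound remaining was measured after 30 min as a single-point stability read. T1/2 (min) was calculated from these incubations. Dextromethorphan served as the positive control.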

[4] = solubility; type: physicochemical; details: excluded from further study
[5] = mouse liver microsome stability, compound remaining after 30 minutes; type: in vitro ADME; details: unmodified compound remaining after incubation with mouse liver microsomes for 30 minutes at 37 °C
[6] = mouse liver microsome assays; cited from earlier work

Compound: YM-01
concentration promoting tau degradation [1]: ~ 1 μM

Compound: CCn1c(=O)/c(=C2\Sc3ccc(Cl)cc3N2C)s/c1=C\c1ccncc1 [Compound 15]
cellular stress (levels of Hsp72 and Hsp90) [2]: did not activate cellular stress

Compound: CCn1c(=O)/c(=C2\Sc3c(Cl)cccc3N2C)s/c1=C\c1ccncc1 [Compound 17]
solubility [4]: poor solubility

Second part, led by results:

half-life [3]: ~20 min
Compound: CCn1c(=O)/c(=C2\Sc3cc(Cl)ccc3N2C)s/c1=C\c1ccncc1 [Compound 16]

Percentage at T30min [5]: below the limit of detection
Compound: CCn1c(=O)/c(=C2\Sc3ccccc3N2C)s/c1=C\c1ccccn1 [YM-08]
half-life [6]: less than three minutes

half-life [3]: ~20 min
Compound: CCn1c(=O)/c(=C2\Sc3ccc(Cl)cc3N2C)s/c1=C\c1ccccn1 [Compound 6]

solubility [4]: poor solubility
Compound: CCn1c(=O)/c(=C2\Sc3cccc(Cl)c3N2C)s/c1=C\c1ccncc1 [Compound 14]

half-life [3]: ~20 min
Compound: CCn1c(=O)/c(=C2\Sc3cccc(Cl)c3N2C)s/c1=C\c1ccccn1 [Compound 5]
